{"source": "ChEMBL document CHEMBL5137122", "about": "“The Natural Products Withaferin A and Withanone from the Medicinal Herb Withania somnifera Are Covalent Inhibitors of the SARS-CoV-2 Main Protease” (J Nat Prod, 2022)", "key": {"[1]": {"target": "Replicase polyprotein 1ab (Severe acute respiratory syndrome coronavirus 2) (UniProt P0DTD1)", "experiment": "Inhibition of SARS-COV2 main protease mediated cytotoxicity against human A549 cells transfected with pCMV3-2019-nCoV-3CLpro plasmid assessed as increase in cell number at 5 uM measured at 48 hrs by Nucblue dye based microscopic analysis", "summary_of_the_method": "(§1)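 HepG2 or A549 cells (3×10^5) were lipofected 16 h after seeding with 3 µg pCMV3-2019-nCoV-3CLpro in serum-free DMEM for 8 h, then grown in complete medium for 12 h. Cells were trypsinised and 1×10^4 replated with hygromycin B (200 µg) plus compound or E64 (5 µM) for 48 h. NucBlue (Hoechst 33342) was added for 30 min at 37 °C, then imaging and hemocytometer counts against nontransfected cells.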"}, "[2]": {"target": "Replicase polyprotein 1ab (Severe acute respiratory syndrome coronavirus 2) (UniProt P0DTD1)", "experiment": "Inhibition of SARS-COV2 main protease mediated cytotoxicity against human A549 cells transfected with pCMV3-2019-nCoV-3CLpro plasmid assessed as increase in cell number measured at 48 hrs in presence of buthionine sulfoximine by Nucblue dye based microscopic analysis", "summary_of_the_method": "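Transfected A549 cells were pretreated with 500 µM buthionine sulfoximine. At 20 h post-transfection, compound or E64 (5 µM) was added with 1 mM BSO. After 48 h, cells were stained with NucBlue (Hoechst 33342), imaged and counted, with nontransfected cells handled identically.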"}, "[3]": {"target": "Replicase polyprotein 1ab (Severe acute respiratory syndrome coronavirus 2) (UniProt P0DTD1)", "experiment": "Inhibition of SARS-COV2 main protease mediated cytotoxicity against human HepG2 cells transfected with pCMV3-2019-nCoV-3CLpro plasmid assessed as increase in cell number at 5 uM measured at 48 hrs by Nucblue dye based microscopic analysis", "summary_of_the_method": "as §1"}, "[4]": {"target": "Replicase polyprotein 1ab (Severe acute respiratory syndrome coronavirus 2) (UniProt P0DTD1)", "experiment": "Binding affinity to recombinant SARS-COV2 main protease expressed in Escherichia coli Rosetta cells at 2 uM measured after 16 hrs by LC-MS analysis based equilibrium dialysis method", "summary_of_the_method": "(§2)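 Purified His-GST-tagged MPro expressed in E. coli Rosetta and released with HRV3C protease. MPro (30 µg) in 50 mM potassium phosphate pH 7.5 with 2 µM compound was dialysed against the same solution without protein (3.5 kDa cutoff) for 16 h at room temperature. Drug in the dialysate was quantified by LC-MS or LC-MS/MS against a no-protein control. The dialyser contents were then denatured and drug re-measured.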"}, "[5]": {"target": "Replicase polyprotein 1ab (Severe acute respiratory syndrome coronavirus 2) (UniProt P0DTD1)", "experiment": "Inhibition of recombinant SARS-COV2 main protease expressed in Escherichia coli Rosetta cells at 5 uM using DABCYL-KTSAVLQSGFRKME-EDANS as substrate pre-incubated for 60 mins followed by substarte addition measured at 5 min by FRET-based assay relative to control", "summary_of_the_method": "(§3)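 Time-course variant of the FRET assay: fixed inhibitor concentration with preincubation times varied (5–120 min, 37 °C) in 50 mM Tris pH 7.4 with 2 µM EDTA. Conditions were 0.5 µM MPro with 5 µM inhibitor, or 0.25 µM MPro with 0.5 µM inhibitor.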"}, "[6]": {"target": "T1, Replicase polyprotein 1ab (Severe acute respiratory syndrome coronavirus 2, UniProt P0DTD1)", "experiment": "Inhibition of recombinant SARS-COV2 main protease expressed in Escherichia coli Rosetta cells using DABCYL-KTSAVLQSGFRKME-EDANS as substrate pre-incubated for 60 mins followed by substarte addition measured at 30 min in presence of GSH by FRET-based assay", "summary_of_the_method": "(§4)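 FRET assay with purified E. coli-expressed MPro (0.5 µM) in 50 mM Tris pH 7.4 with 2 µM EDTA and no DTT. MPro was preincubated 60 min at 37 °C with a range of inhibitor concentrations, with 5 mM GSH added for line 12. IC50 came from initial rates.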"}, "[7]": {"target": "Replicase polyprotein 1ab (Severe acute respiratory syndrome coronavirus 2) (UniProt P0DTD1)", "experiment": "Inhibition of SARS-COV2 main protease mediated cytotoxicity against human HepG2 cells transfected with pCMV3-2019-nCoV-3CLpro plasmid assessed as increase in cell number and measured at 48 hrs by calcien AM staining based microscopic analysis", "summary_of_the_method": "(§5)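 3-D organoid-like culture: pCMV3-2019-nCoV-3CLpro-transfected or nontransfected HepG2 or A549 cells (3000 cells/µL) were mixed 1:1 with growth factor-reduced Matrigel, with drug-containing medium added at the same time. Viable cells were imaged after calcein AM staining. Organoids were then melted on ice, pelleted, trypsinised and counted by hemocytometer.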"}, "[8]": {"target": "Replicase polyprotein 1ab (Severe acute respiratory syndrome coronavirus 2) (UniProt P0DTD1)", "experiment": "Inhibition of recombinant SARS-COV2 main protease expressed in Escherichia coli Rosetta cells at 0.5 uM using DABCYL-KTSAVLQSGFRKME-EDANS as substrate pre-incubated for 60 mins followed by substarte addition and measured at 30 min by FRET-based assay relative to control", "summary_of_the_method": "as §3"}, "[9]": {"target": "Replicase polyprotein 1ab (Severe acute respiratory syndrome coronavirus 2) (UniProt P0DTD1)", "experiment": "Inhibition of SARS-COV2 main protease mediated cytotoxicity against human A549 cells transfected with pCMV3-2019-nCoV-3CLpro plasmid assessed as GSH level measured at 48 hrs in presence of buthionine sulfoximine by Nucblue dye based microscopic analysis", "format": "cell-based"}, "[10]": {"target": "Replicase polyprotein 1ab (Severe acute respiratory syndrome coronavirus 2) (UniProt P0DTD1)", "experiment": "Inhibition of SARS-COV2 main protease mediated cytotoxicity against human A549 cells transfected with pCMV3-2019-nCoV-3CLpro plasmid assessed as increase in cell number and measured at 48 hrs by calcien AM staining based microscopic analysis", "summary_of_the_method": "as §5"}, "[11]": {"target": "T1, Replicase polyprotein 1ab", "experiment": "Inhibition of recombinant SARS-COV2 main protease expressed in Escherichia coli Rosetta cells using DABCYL-KTSAVLQSGFRKME-EDANS as substrate pre-incubated for 60 mins followed by substarte addition by FRET-based assay", "summary_of_the_method": "as §4"}, "[12]": {"target": "Replicase polyprotein 1ab (Severe acute respiratory syndrome coronavirus 2) (UniProt P0DTD1)", "experiment": "Binding affinity to recombinant SARS-COV2 main protease expressed in Escherichia coli Rosetta cells at 2 uM measured after 16 hrs by LC-MSMS analysis based equilibrium dialysis method", "summary_of_the_method": "as §2"}}, "note": "pIC50: −log10 of the molar value. Active and inactive are the calls of the source.", "data": [{"smiles": "CC(C)C[C@H](NC(=O)[C@H]1O[C@@H]1C(=O)O)C(=O)NCCCCN=C(N)N", "values": [{"measurement": "inhibition", "setting": "[1]", "value": "Active"}, {"measurement": "inhibition", "setting": "[2]", "value": "Active"}, {"measurement": "inhibition", "setting": "[3]", "value": "Active"}]}, {"smiles": "CC1=C(CO)C(=O)O[C@@H]([C@@H](C)[C@H]2CC[C@H]3[C@@H]4C[C@H]5O[C@]56[C@@H](O)C=CC(=O)[C@]6(C)[C@H]4CC[C@]23C)C1", "note": "[WITHAFERIN A]", "values": [{"measurement": "Activity", "setting": "[4]", "value": "Active"}, {"measurement": "inhibition", "setting": "[1]", "value": "Active"}, {"measurement": "inhibition", "setting": "[5]", "value": 100, "unit": "%"}, {"measurement": "pIC50", "setting": "[6]", "value": 6.20}, {"measurement": "inhibition", "setting": "[7]", "value": "Active"}, {"measurement": "inhibition", "setting": "[2]", "value": "Active"}, {"measurement": "inhibition", "setting": "[8]", "value": 80, "unit": "%"}, {"measurement": "inhibition", "setting": "[9]", "value": "Active"}, {"measurement": "inhibition", "setting": "[10]", "value": "Active"}, {"measurement": "inhibition", "setting": "[3]", "value": "Active"}, {"measurement": "pIC50", "setting": "[11]", "value": 6.27}]}, {"smiles": "CC1=C(C)C(=O)O[C@@H]([C@@H](C)[C@@]2(O)CC[C@H]3[C@@H]4[C@@H]5O[C@@H]5[C@@]5(O)CC=CC(=O)[C@]5(C)[C@H]4CC[C@@]32C)C1", "note": "[WITHANONE]", "values": [{"measurement": "inhibition", "setting": "[1]", "value": "Active"}, {"measurement": "Activity", "setting": "[12]", "value": "Active"}, {"measurement": "inhibition", "setting": "[7]", "value": "Active"}, {"measurement": "inhibition", "setting": "[2]", "value": "Active"}, {"measurement": "inhibition", "setting": "[9]", "value": "Active"}, {"measurement": "inhibition", "setting": "[10]", "value": "Active"}, {"measurement": "inhibition", "setting": "[3]", "value": "Active"}, {"measurement": "pIC50", "setting": "[11]", "value": 5.74}]}]}
